ChEMBL document CHEMBL1133748, “Synthesis and cytotoxic and antitumor activity of benzo[b]pyrano[3, 2-h]acridin-7-one analogues of acronycine” (J Med Chem, 2000)
Values joined by “and” are separate entries in the source; they are usually repeats but may differ in a detail not shown here. Identical values can stand only once.

Columns and labels:
L1210 = test: In vitro inhibition of L1210 cell proliferation.; assay type: functional, cell-based; settings: Mus musculus
In short: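 L1210 murine leukemia cells grown in RPMI 1640 with 10% fetal calf serum, 2 mM glutamine, penicillin/streptomycin, 10 mM HEPES pH 7.4. Exposed 48 h to nine serial drug dilutions in triplicate. Microculture tetrazolium assay read-out. IC50 = concentration halving optical density versus untreated controls; mean of at least 2 separate experiments.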

Mus musculus [1] = test: Optimal therapeutic effect without toxicity in mice inoculated ip with P388 cells on day 0 with 12.5 mg/kg iv of compound on day 1; assay type: functional
Mus musculus [2] = test: Optimal therapeutic effect without toxicity in mice inoculated ip with P388 cells on day 0 with 12.5 mg/kg ip of compound on day 1; assay type: functional; settings: route intraperitoneal
Mus musculus [3] = test: Optimal therapeutic effect without toxicity in mice inoculated ip with C38 cells on day 0 with 3.12 mg/kg iv of compound measured on day 31; assay type: functional, MC-38
Mus musculus [4] = test: Optimal therapeutic effect without toxicity in mice inoculated ip with C38 cells on day 0 with 6.25 mg/kg iv of compound measured on day 31; assay type: functional, MC-38
Mus musculus [5] = test: Optimal therapeutic effect without toxicity in mice inoculated ip with P388 cells on day 0 with 12.5 mg/kg iv of compound on day 1
Mus musculus [6] = test: Optimal therapeutic effect without toxicity in mice inoculated ip with P388 cells on day 0 with 200 mg/kg ip of compound on day 1; assay type: functional; settings: route intraperitoneal

IC50 (L1210) | Structure (SMILES) | further results
0.5 µM | COc1cc2c(c3c1c(=O)c1cc4ccccc4cc1n3C)[C@@H](OC(=O)CC(C)C)[C@@H](OC(=O)CC(C)C)C(C)(C)O2 | –
0.5 µM | COc1cc2c(c3c1c(=O)c1cc4ccccc4cc1n3C)[C@@H](OC(C)=O)[C@@H](OC(=O)CC(C)C)C(C)(C)O2 | –
14.1 µM | C=C1Oc2cc(OC)c3c(=O)c4cc5ccccc5cc4n(C)c3c2C1(C)C | –
0.9 µM | CCC(=O)O[C@@H]1c2c(cc(OC)c3c(=O)c4cc5ccccc5cc4n(C)c23)OC(C)(C)[C@@H]1OC(=O)CC | –
1.7 µM | COc1cc2c(c3c1c(=O)c1cc4ccccc4cc1n3C)[C@@H](O)[C@@H](OC(=O)c1ccccc1)C(C)(C)O2 | –
6 µM | Oc1cc(O)c2c(O)c3cc4ccccc4cc3nc2c1 | –
3.2 µM | C=C1Oc2cc(O)c3c(O)c4cc5ccccc5cc4nc3c2C1(C)C | –
10.2 µM | CC1(C)C=Cc2c(cc(O)c3c(O)c4cc5ccccc5cc4nc23)O1 | –
4.9 µM | COc1c2c(cc3c1c(=O)c1cc4ccccc4cc1n3C)OC(C)(C)C=C2 | –
17.9 µM | Cn1c2cc3ccccc3cc2c(=O)c2c(O)cc3c(c21)C=CC(C)(C)O3 | –
8.5 µM | C=C1Oc2cc3c(c(OC)c2C1(C)C)c(=O)c1cc2ccccc2cc1n3C | –
9 µM | C=C1Oc2cc(O)c3c(=O)c4cc5ccccc5cc4n(C)c3c2C1(C)C | –
1.9 µM | COc1cc2c(c3c1c(=O)c1cc4ccccc4cc1n3C)[C@@H](O)[C@@H](OC(=O)CC(C)C)C(C)(C)O2 | –
0.2 µM | COc1cc2c(c3c1c(=O)c1cc4ccccc4cc1n3C)[C@@H](OC(C)=O)[C@@H](OC(=O)c1ccccc1)C(C)(C)O2 | –
40.8 µM | COc1cc2c(c3c1c(=O)c1cc4ccccc4cc1n3C)[C@@H](O)[C@@H](O)C(C)(C)O2 | –
1.9 µM | COc1cc2c(c3c1c(=O)c1cc4ccccc4cc1n3C)C=CC(C)(C)O2 [BENZO[B]ACRONYCINE] | –

Structure (SMILES) | IC50 (L1210) | further results
COc1cc2c(c3c1c(=O)c1cc4ccccc4cc1n3C)[C@H]1OC(=O)OC1C(C)(C)O2 (stereo partly drawn) | 0.02 µM | T/C (survival) (Mus musculus [1]): 157%; T/C (survival) (Mus musculus [2]): 327%; T/C (tumor vol) (Mus musculus [3]): 18%
COc1cc2c(c3c1c(=O)c1cc4ccccc4cc1n3C)[C@@H](OC(C)=O)[C@@H](OC(C)=O)C(C)(C)O2 | 0.6 µM | T/C (survival) (Mus musculus [2]; 12.5 mg/kg): 213% and 178%; T/C (tumor vol) (Mus musculus [4]): 4%
COc1cc2c(c3c1c(=O)c1ccccc1n3C)[C@@H](OC(C)=O)[C@@H](OC(C)=O)C(C)(C)O2 (racemic) | 3.4 µM | T/C (survival) (Mus musculus [5]): 202%; T/C (survival) (Mus musculus [2]): 224%
COc1cc2c(c3c1c(=O)c1ccccc1n3C)C=CC(C)(C)O2 [ACRONINE] | 19.9 µM | T/C (survival) (Mus musculus [6]): 125%
